Here are results for 13 compounds from article PMC11190929 (ACS Omega, 2024).

Series [1] addresses T1, MARK4 (Homo sapiens, UniProt Q96L34).
T1 sequence (Q96L34 59-368): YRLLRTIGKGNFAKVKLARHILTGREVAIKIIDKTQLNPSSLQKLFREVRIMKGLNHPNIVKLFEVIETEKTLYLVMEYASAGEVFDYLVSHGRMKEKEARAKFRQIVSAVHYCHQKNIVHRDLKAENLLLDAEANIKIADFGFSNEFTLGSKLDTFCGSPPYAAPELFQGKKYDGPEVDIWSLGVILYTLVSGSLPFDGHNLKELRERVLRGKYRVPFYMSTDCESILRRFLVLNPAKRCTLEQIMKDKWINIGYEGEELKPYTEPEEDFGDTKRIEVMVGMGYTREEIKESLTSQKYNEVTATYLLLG
Briefly: Fluorescence binding studies. As to conditions: for KSV: Stern-Volmer. The method, boiled down: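 Intrinsic fluorescence of recombinant MARK4 (4 μM) titrated with test compound at 0–15 μM. Excitation 280 nm, emission 300–400 nm, slit 10 nm, medium response. Quenching data fitted to the Stern–Volmer and modified Stern–Volmer equations to give binding constant Ka and number of binding sites n.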

The target in series [2] is T1, MARK4. Nature of the series: ATPase enzyme inhibition assay. The series is classed as biochemical. As to conditions: for ATPase activity of MARK4: in the presence of compound. Summed up:
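MARK4 (residues 59–368), expressed in E. coli M15 and purified, at 6 μM with 20 μM ATP in 20 mM Tris pH 8.0. Incubated with test compound (0–120 μM) at 25 °C for 10–15 min. Phosphate detected with Biomol Green malachite-green reagent, absorbance 620 nm. IC50 computed with an online calculator.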

For series [3], the system named is SNU-475 cells. Briefly: Cell viability. The conditions noted are these: Homo sapiens, SNU-475, 72 h, read-out: IC50 (cell viability). Format: cell-based. The method, boiled down: (§1)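 Cells grown in Eagle's MEM with 10% FBS and 1% penicillin/streptomycin, seeded at 2000–3000 cells/well and left overnight. Treated with test compound 0–200 μM for 48–72 h. PrestoBlue HS (resazurin) added for about 45 min, fluorescence read at 560/590 nm. Percent viability relative to vehicle control plotted against dose.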

Series [4] relates to C3A cells. Briefly: Cell viability. Format: cell-based. As to conditions: Homo sapiens, 72 h, read-out: IC50 (cell viability). Summed up: as §1
A further series relates to HEK293 cells. Nature of the series: Cytotoxicity on noncancerous HEK293 cells. Format: cell-based, human. The conditions noted are these: up to 200 μM. Summed up: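 HEK293 cells in RPMI 1640 medium, seeded at 2000–3000 cells/well and allowed to grow overnight. Exposed to test compound over 0–200 μM for 48–72 h. Resazurin-based PrestoBlue HS reagent applied about 45 min, fluorescence measured at excitation 560/emission 590 nm. Viability expressed as percent of vehicle control across doses.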

Series [5] deals with tau phosphorylation in SH-SY5Y cells. Nature of the series: Tau-phosphorylation assay. The series is classed as cell-based, human. As to conditions: compound at its enzyme IC50 concentration, 24 h. Summed up:
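SH-SY5Y neuroblastoma cells kept in 1:1 Eagle's MEM/F12 and plated in six-well plates, then incubated with test compound for 24 h. Cells were trypsinized, fixed and rinsed, then labelled with an anti-phospho-tau primary and an Alexa-647 conjugated secondary antibody. After washing and resuspension in FACS buffer, cells were analysed by flow cytometry.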

Series [6] concerns SNU-475 cells. Nature of the series: Transwell cell migration assay, SNU-475. The series is classed as cell-based, human. The conditions noted are these: SNU-475, 1/2 IC50, 24 h, vs vehicle control. Summed up: (§2)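 Serum-starved cells treated with test compound or vehicle for 24 h, then 50 × 10^3 cells/well placed in serum-free medium in the upper Boyden chamber (8.0 μm PET membrane). Lower chamber held complete medium with 10% FBS. Next day, non-migrated cells were swabbed off. Migrated cells were methanol-fixed, stained with 0.4% crystal violet in 25% methanol, and counted in 4–5 random fields.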

Series [7] relates to C3A cells. Nature of the series: Transwell cell migration assay, C3A. As to conditions: 1/2 IC50, 24 h, vs vehicle control. The series is classed as cell-based, human. The method, boiled down:
as §2

The subject of series [8] is SNU-475 cells. Nature of the series: Annexin-V/PI staining. Format: cell-based, human. The conditions noted are these: SNU-475, annexin-V/PI. Summed up: (§3)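 Cells were exposed to test compound or vehicle for 72 h, then trypsinized and washed 2–3 times in sterile PBS. They were stained with PI and Cy5-labelled annexin-V and analysed by flow cytometry. Positive cells were quantified from n = 3 biological replicates, with a t test against vehicle.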

For series [9], the system named is C3A cells. Briefly: Annexin-V/PI staining. The series is classed as cell-based, human. The method, boiled down:
as §3

[10] abbreviates: fluorescence quenching, modified Stern-Volmer.

“(Z)-N′-(6-Fluoro-2-oxoindolin-3-ylidene)-4-hydroxy-3-methoxybenzohydrazide [VI-11]”: the KSV at MARK4 [1] (fluorescence quenching) is on record as 1.4 × 10^5 M^–1. The “n (number of binding sites)” value at MARK4 [1] (setting [10]) is 1.015. Besides, at MARK4 [1] (fluorescence quenching, modified Stern-Volmer, excitation 280 nm), the “Ka (binding constant)” value is 1.56 × 10^5 M^–1.
On to `COc1cc(C(=O)N/N=C2\C(=O)Nc3cc(Cl)ccc32)ccc1O` [VI-4, (Z)-N′-(6-Chloro-2-oxoindolin-3-ylidene)-4-hydroxy-3-methoxybenzohydrazide], for which binding on MARK4 [1] was characterised by a dissociation constant (Kd) of 1.12 µM. The KSV at MARK4 [1] (fluorescence quenching) is listed as 1.8 × 10^5 M^–1. At MARK4 [1] (setting [10]), the “n (number of binding sites)” value was found to be 1.141.
As for `COc1ccc2c(c1)/C(=N/NC(=O)c1ccc(O)c(OC)c1)C(=O)N2` [VI-3, (Z)-4-Hydroxy-3-methoxy-N′-(5-methoxy-2-oxoindolin-3-ylidene)benzohydrazide], at MARK4 [1], binding was put at a Kd of 0.0444 µM. For the same compound, the KSV on MARK4 [1] (fluorescence quenching) is recorded as 3.8 × 10^5 M^–1. At MARK4 [1] (setting [10]), the “n (number of binding sites)” value is given as 1.367. The “ATPase activity of MARK4” value at MARK4 [2] was “decreased considerably”.
Take `COc1cc(C(=O)N/N=C2\C(=O)Nc3c2cccc3[N+](=O)[O-])ccc1O` [VI-8, (Z)-4-Hydroxy-3-methoxy-N′-(7-nitro-2-oxoindolin-3-ylidene)benzohydrazide]: the Kd (in general, the concentration at which binding is half-saturated) on MARK4 [1] is 76.3 µM. For the same compound, the KSV at MARK4 [1] (fluorescence quenching) is 0.6 × 10^5 M^–1. At MARK4 [1] (setting [10]), the “n (number of binding sites)” value came out at 0.8606.
On the same counts, the results for `COc1cc(C(=O)N/N=C2\C(=O)Nc3ccc(Cl)cc32)ccc1O` [VI-6, (Z)-N′-(5-Chloro-2-oxoindolin-3-ylidene)-4-hydroxy-3-methoxybenzohydrazide] are 1.57 µM, 1.4 × 10^5 M^–1 and 1.135.
The like results for `COc1ccc2c(c1)NC(=O)/C2=N\NC(=O)c1ccc(O)c(OC)c1` [VI-13, (Z)-4-Hydroxy-3-methoxy-N′-(6-methoxy-2-oxoindolin-3-ylidene)benzohydrazide] were, in that order, 0.0375 µM, 0.8 × 10^5 M^–1 and 1.517.
Regarding `COc1cc(C(=O)N/N=C2\C(=O)Nc3ccc(C)cc32)ccc1O` [VI-2, (Z)-4-Hydroxy-3-methoxy-N′-(5-methyl-2-oxoindolin-3-ylidene)benzohydrazide], the dissociation constant Kd at MARK4 [1] is 0.725 µM. For the same compound, the KSV at MARK4 [1] (fluorescence quenching) is listed as 3.7 × 10^5 M^–1. Also, the “n (number of binding sites)” value at MARK4 [1] (setting [10]) is on record as 1.145. Moreover, at MARK4 [2], the “ATPase activity of MARK4” value is “decreased considerably”.
In the case of `COc1cc(C(=O)N/N=C2\C(=O)Nc3c(Cl)cccc32)ccc1O` [VI-9, (Z)-N′-(7-Chloro-2-oxoindolin-3-ylidene)-4-hydroxy-3-methoxybenzohydrazide], the equilibrium dissociation constant (Kd) on MARK4 [1] was 6.76 µM. For the same compound, at MARK4 [1] (fluorescence quenching), the KSV is 1.0 × 10^5 M^–1. Further, at MARK4 [1] (setting [10]), the “n (number of binding sites)” value worked out at 1.047. For the same compound, the IC50 (as a rule, the midpoint of a concentration-inhibition curve) at MARK4 [2] is 7.16 µM; in the series with SNU-475 cells [3], 4.35 µM; with C3A cells [4] it was 6.96 µM. At MARK4 [2], the “ATPase activity of MARK4” value is on record as “decreased considerably”. Further, in the series on HEK293 cells, the “Cytotoxicity on noncancerous HEK293 cells” value is on record as “did not exhibit cytotoxicity”. In addition, the Tau phosphorylation entry in series [5] is given as “decreased the tau phosphorylation”. Besides, the Cell migration result in the series with SNU-475 cells [6] and in the series with C3A cells [7] was “significantly decreased the migration” in each case. Further, the Apoptosis induction entry in the series with SNU-475 cells [8] and in the series on C3A cells [9] was “strongly promote early apoptosis” in each case.
In turn, `COc1cc(C(=O)N/N=C2\C(=O)Nc3ccccc32)ccc1O` [VI-1, (Z)-4-Hydroxy-3-methoxy-N′-(2-oxoindolin-3-ylidene)benzohydrazide] gave a Kd on MARK4 [1] of 0.179 µM. Also, at MARK4 [1] (fluorescence quenching), the KSV is 3.9 × 10^5 M^–1. For the same compound, the “n (number of binding sites)” value at MARK4 [1] (setting [10]) turned out to be 1.241.
The like results for `COc1cc(C(=O)N/N=C2\C(=O)Nc3cc(Cl)c(F)cc32)ccc1O` [VI-10, (Z)-N′-(6-Chloro-5-fluoro-2-oxoindolin-3-ylidene)-4-hydroxy-3-methoxybenzohydrazide] were, in that order, 12.7 µM, 0.8 × 10^5 M^–1 and 1.006.
On to `COc1cc(C(=O)N/N=C2\C(=O)Nc3c(C)cc(C)cc32)ccc1O` [VI-5, (Z)-N′-(5,7-Dimethyl-2-oxoindolin-3-ylidene)-4-hydroxy-3-methoxybenzohydrazide], for which binding on MARK4 [1] was characterised by a dissociation constant (Kd) of 40 µM. On MARK4 [1] (fluorescence quenching), the KSV is reported as 1.0 × 10^5 M^–1. At MARK4 [1] (setting [10]), the “n (number of binding sites)” value is given as 0.8404. For the same compound, the “ATPase activity of MARK4” value on MARK4 [2] was “decreased considerably”.
As for `COc1cc(C(=O)N/N=C2\C(=O)Nc3cc(F)ccc32)ccc1O` [VI-14, (Z)-N′-(6-Fluoro-2-oxoindolin-3-ylidene)-4-hydroxy-3-methoxybenzohydrazide], the Kd at MARK4 [1] was 0.735 µM. At MARK4 [1] (fluorescence quenching), the KSV is listed as 1.8 × 10^5 M^–1. Further, on MARK4 [1] (setting [10]), the “n (number of binding sites)” value is 1.199.
The like results for `COc1cc(C(=O)N/N=C2\C(=O)Nc3ccc(Br)cc32)ccc1O` [VI-7, (Z)-N′-(5-Bromo-2-oxoindolin-3-ylidene)-4-hydroxy-3-methoxybenzohydrazide] were, in that order, 3.01 µM, 1.7 × 10^5 M^–1 and 1.067.
